IC50 and inhibition data for 18 molecules are collected here from ChEMBL document CHEMBL1129328, “Structure-activity studies of 6-(tetrazolylalkyl)-substituted decahydroisoquinoline-3-carboxylic acid AMPA receptor antagonists. 1. Effects of stereochemistry, chain length, and chain substitution” (J Med Chem, 1996).

Assay [1] addresses Glutamate NMDA receptor. The assay can be described thus: Binding affinity at N-methyl-D-aspartate glutamate receptor in rat cortical tissue by [3H]-CGS- 19755 displacement. The method in brief:
(§1)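 Displacement of radioligand from rat cortical tissue membranes: [3H]CGS 19755 for NMDA sites, [3H]kainic acid for kainate sites. Each determination run in triplicate unless otherwise indicated.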

Assay [2] has as its target T1, Glutamate receptor ionotropic, AMPA (Rattus norvegicus, UniProt P19490+P19491+P19492+P19493). The experiment in a line: Binding affinity at Ionotropic glutamate receptor AMPA in rat cortical tissue by [3H]AMPA displacement.
Assay [3] deals with T1, Glutamate receptor ionotropic, AMPA. The assay can be described thus: Compound was tested for AMPA receptor antagonistic activity by measuring its ability to inhibit depolarizations induced by 40 uM AMPA in rat cortical slice preparation. It is filed as functional. The method in brief:
(§2)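 Rat cortical slice (cortical wedge) preparation. Antagonism measured as inhibition of depolarizations evoked by 40 uM AMPA (a few cases 40 uM quisqualic acid instead) or 40 uM NMDA. Compounds were also applied alone to check for agonist activity.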

Assay [4] concerns the target Glutamate receptor ionotropic, kainate. The assay can be described thus: Binding affinity at Ionotropic glutamate receptor kainate in rat cortical tissue by [3H]-kainic acid displacement. The essentials:
as §1

Assay [5] concerns the target Glutamate NMDA receptor. The experiment in a line: (§3) Compound was tested for NMDA receptor antagonistic activity by measuring its ability to inhibit depolarizations induced by 40 uM NMDA in rat cortical slice preparation. It is filed as functional.
For assay [6], the target named is Glutamate receptor ionotropic, kainate. It is filed as functional.
The target in assay [7] is T1, Glutamate receptor ionotropic, AMPA. The experiment in a line: AMPA receptor antagonistic activity as inhibition of depolarizations induced by 40 uM AMPA in rat cortical slice preparation. In kind it is functional.
Assay [8] has as its target Glutamate NMDA receptor (Rattus norvegicus) (UniProt P35439+Q00959+Q00960+Q00961+Q62645+Q8VHN2+Q9R1M7). The assay is described as §3. It is filed as functional. The method in brief: as §2
Assay [9] deals with T1, Glutamate receptor ionotropic, AMPA. The experiment in a line: Compound was tested for AMPA receptor antagonistic activity by measuring its ability to inhibit depolarizations induced by 40 uM quisqualic acid in rat cortical slice preparation. In kind it is functional. The method in brief: as §2

Regarding `O=C(O)[C@@H]1C[C@H]2C[C@@H](C(Cc3nnn[nH]3)c3ccccc3)CC[C@H]2CN1` (stereo partly drawn), the IC50 is 15.1 µM in [1]; 9.8 µM in assay [2]; 9 µM in [3]; greater than 100 µM in assay [4]; 100 µM in [5]; 23.6 µM in [6].

On to `O=C(O)[C@@H]1C[C@H]2C[C@@H](c3nnn[nH]3)CC[C@H]2CN1`, for which the IC50 in [7] was 40.9 µM; in assay [2], 12.8 µM; in [4], 31.8 µM; in assay [5] it was 7.5 µM; in assay [6] it was greater than 100 µM.

Take `O=C(O)[C@@H]1C[C@H]2C[C@H](CCc3nnn[nH]3)CC[C@H]2CN1`: the IC50 is 60.6 µM in assay [1]; greater than 100 µM in assay [7]; 59.6 µM in assay [2]; 180 µM in [4]; greater than 100 µM in assay [6].

Turning to `O=C(O)C1Cc2cc(CCc3nnn[nH]3)ccc2CN1` (stereo not drawn), the IC50 was greater than 10 µM in [1]; greater than 100 µM in [7]; greater than 100 µM in assay [2]; greater than 10 µM in assay [4]; greater than 100 µM in [5]; greater than 100 µM in assay [6].

`CN(Cc1nn[nH]n1)[C@H]1CC[C@H]2CN[C@H](C(=O)O)C[C@H]2C1`: the IC50 in assay [1] was 65.8 µM; in assay [7] it was greater than 100 µM; in assay [2], greater than 100 µM; in [4] it was greater than 100 µM; in assay [5], greater than 100 µM; in assay [6], greater than 100 µM.

On to `O=C(O)[C@@H]1C[C@H]2C[C@@H](NCc3nn[nH]n3)CC[C@H]2CN1`, for which the IC50 is 11.5 µM in assay [1]; 69.3 µM in assay [7]; greater than 100 µM in [2]; greater than 100 µM in [4]; 33.4 µM in [5]; greater than 100 µM in assay [6].

On to `O=C(O)[C@H]1C[C@H]2CC(CCc3nnn[nH]3)CC[C@H]2CN1` (stereo partly drawn), for which the IC50 is greater than 10 µM in assay [1]; greater than 100 µM in assay [7]; greater than 100 µM in [2]; greater than 100 µM in assay [4]; greater than 100 µM in assay [5]; greater than 100 µM in assay [6].

Take `O=C(O)[C@@H]1C[C@H]2C[C@@H](OCc3nn[nH]n3)CC[C@H]2CN1`: the IC50 in assay [1] is 5.9 µM; in assay [7], 29.5 µM; in [2], 24 µM; in [4], 55 µM; in assay [5] it was 28.3 µM; in [6] it was greater than 100 µM.

Turning to `O=C(O)[C@@H]1NCC[C@H]2CC(CCc3nnn[nH]3)CC[C@H]21` (stereo partly drawn), the IC50 is 12.8 µM in assay [1]; greater than 100 µM in [7]; greater than 100 µM in assay [2]; greater than 100 µM in assay [4]; greater than 100 µM in assay [6]. The same molecule displayed an inhibition in assay [8] of 50%.

Regarding `O=C(O)[C@@H]1C[C@H]2C[C@@H](CCc3nnn[nH]3)CC[C@@H]2CN1`, the IC50 in assay [1], in assay [7], in [2], in [4], in [5] and in assay [6] was greater than 100 µM each time.

Consider `O=CN(Cc1nn[nH]n1)[C@H]1CC[C@H]2CN[C@H](C(=O)O)C[C@H]2C1`, for which the IC50 was greater than 100 µM in assay [1], 23.1 µM in assay [2] and greater than 100 µM in assay [4].

Regarding `O=C(O)[C@@H]1C[C@H]2C[C@@H](CCCCc3nnn[nH]3)CC[C@H]2CN1`, the 50% inhibitory concentration (IC50) was greater than 100 µM in assay [1]; 27.6 µM in assay [7]; 57 µM in assay [2]; greater than 100 µM in assay [4]; greater than 100 µM in assay [5]; less than 100 µM in assay [6].

With `O=C(O)[C@@H]1C[C@H]2C[C@@H](Cc3nnn[nH]3)CC[C@H]2CN1`, the IC50 was 0.94 µM in assay [1]; 84.5 µM in assay [2]; greater than 100 µM in assay [4]; greater than 100 µM in [9]; 1.4 µM in assay [5]; greater than 100 µM in assay [6].

For `O=C(O)[C@@H]1C[C@H]2C[C@@H](CCCc3nnn[nH]3)CC[C@H]2CN1`, the half-inhibitory concentration (IC50) in assay [1] is 27 µM; in assay [2] it was 16.8 µM; in assay [4], 18.7 µM; in [9] it was 22 µM; in assay [5], greater than 100 µM; in [6], greater than 100 µM.

Turning to `O=C(O)[C@@H]1C[C@H]2C[C@H](OCc3nn[nH]n3)CC[C@H]2CN1`, the IC50 was 5.3 µM in [1]; greater than 100 µM in assay [7]; greater than 100 µM in assay [2]; greater than 100 µM in assay [4]; 13.6 µM in assay [5]; greater than 100 µM in [6].

For `CC(C[C@H]1CC[C@H]2CN[C@H](C(=O)O)C[C@H]2C1)c1nnn[nH]1` (stereo partly drawn), the IC50 is greater than 100 µM in [1], 4.21 µM in assay [2] and 27.3 µM in [4].

Turning to `CC(Cc1nnn[nH]1)[C@H]1CC[C@H]2CN[C@H](C(=O)O)C[C@H]2C1` (stereo partly drawn), the IC50 in [1] was 53.2 µM; in [2], 3 µM; in assay [3], 6 µM; in assay [4], 35 µM; in [5], greater than 100 µM; in assay [6] it was 58 µM.

In the case of `O=C(O)[C@@H]1C[C@H]2C[C@@H](CCc3nn[nH]n3)CC[C@H]2CN1` [TEZAMPANEL ANHYDROUS], the IC50 is 6 µM in assay [7], 247 µM in assay [4], 61.3 µM in assay [5] and 31.7 µM in assay [6].

As a reminder, the IC50 is the concentration that gives 50% inhibition. Higher therefore signals a need for much substance. Usually inhibition stands for the percentage by which the read-out fell short of the control. Read a high inhibition as a strong effect.
